From ChEMBL document CHEMBL2321751, “Optimization of chloronitrobenzamides (CNBs) as therapeutic leads for human African trypanosomiasis (HAT)” (J Med Chem, 2013)
Values after ≈ are worked out from the molar mass of the structure shown.

Tests used:
[1] = test system: Trypanosoma brucei brucei; test: Antitrypanosomal activity against blood stream stage of Trypanosoma brucei brucei after 48 hrs by Cell Titre Glo assay; type: functional, organism-based
How it was run: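 Culture-adapted parasites were grown in HMI-9 with 10% heat-inactivated FBS, 10% Serum Plus and penicillin/streptomycin to 1 × 10⁶ cells/mL, then diluted to 1 × 10⁴ cells/mL. DMSO dilution series were pin-transferred and plates held 48 h at 37 °C in 5% CO2. After 30 min at room temperature, CellTiter-Glo was added and luminescence read after 8 min.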

Raji = test: Cytotoxicity against human Raji cells after 72 hrs by Cell Titre Glo assay; type: cell-based
How it was run: (§1)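 Human cells grown to 80% confluence were plated in 384-well format and received compound dilutions by pin tool. After 72 h at 37 °C in 5% CO2, viability was measured by CellTiter-Glo luminescence.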

HepG2 = test: Cytotoxicity against human HepG2 cells after 72 hrs by Cell Titre Glo assay; type: cell-based; conditions: HepG2, 72 h; how it was run: as §1
BJ = test: Cytotoxicity against human BJ cells after 72 hrs by Cell Titre Glo assay; type: cell-based; how it was run: as §1
HEK293 = test: Cytotoxicity against HEK293 cells after 72 hrs by Cell Titre Glo assay; type: cell-based; conditions: Homo sapiens, HEK293, 72 h; how it was run: as §1
[2] = Permeability of the compound at pH 7.4 by PAMPA; type: ADME; conditions: for permeability: pampa, BLD = below limit of detection; for Papp: PAMPA, read-out: permeability
How it was run: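 Compound (10 mM DMSO stock) was diluted in system solution buffer pH 7.4 and placed in the donor chamber of a PAMPA sandwich whose membrane was coated with GIT lipid. Acceptor buffer filled the acceptor chamber, and the assembly was stirred for 30 min. Donor and acceptor UV spectra (250–500 nm) were compared with a reference to give the permeability coefficient. Run in triplicate.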

[3] = Kinetic solubility of the compound in PBS buffer at pH 7.4 after 18 hrs by UV spectrophotometric analysis; type: physicochemical; conditions: for Kinetic_solubility: buffer, pH 7.4, 18 h, BLD = below limit of detection; for solubility kinetic at 18 h: PBS buffer, pH 7.4, read-out: Kinetic_solubility
How it was run: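 Compound from a 10 mM stock was added to PBS pH 7.4 and left 18 h at room temperature. The suspension was filtered, and the filtrate was mixed 1:1 with 1-propanol. Solubility was derived from UV spectrum AUC (250–500 nm) relative to a 1-propanol/PBS reference. Run in triplicate.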

[4] = test system: Trypanosoma brucei brucei; test: Antitrypanosomal activity against Trypanosoma brucei brucei 221 after 48 hrs by Cell Titre Glo assay; type: functional, organism-based; conditions: Trypanosoma brucei, 221, 48 h
How it was run: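 Bloodstream-form parasites grown in HMI-9 with 10% heat-inactivated FBS, 10% Serum Plus and penicillin/streptomycin at 37 °C, 5% CO₂, to 1 × 10⁶ cells/mL. Diluted to 1 × 10⁴ cells/mL, then dosed with a DMSO dilution series by pin transfer. Incubated 48 h at 37 °C, 5% CO₂. Viability read by CellTiter-Glo luminescence. EC₅₀ from a variable-slope sigmoidal fit. Mean of six replicates, errors as 95% CI.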

[5] = test system: Trypanosoma brucei rhodesiense; test: Antitrypanosomal activity against bloodstream forms of wild type Trypanosoma brucei rhodesiense STIB900 after 70 hrs by Alamar Blue assay; type: functional, organism-based; conditions: STIB900, 70 h
How it was run: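 T. b. rhodesiense STIB 900 was cultured in MEM with Earle's salts and Baltz supplements (0.2 mM 2-mercaptoethanol, 1 mM Na-pyruvate, 0.5 mM hypoxanthine, 15% heat-inactivated horse serum). 2000 bloodstream forms per well were exposed to serial drug dilutions for 70 h at 37 °C in humidified 5% CO2. Resazurin followed for 2–4 h, read by fluorescence (ex 536/em 588 nm). IC50 came from sigmoidal curves by linear regression.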

[6] = test system: Trypanosoma brucei gambiense; test: Antitrypanosomal activity against Trypanosoma brucei gambiense STIB930 after 70 hrs by Alamar Blue assay; type: functional, organism-based; conditions: STIB930, 70 h
How it was run: (§2)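 T. b. gambiense strains were grown in HMI-9 with 15% heat-inactivated FBS and 5% human serum. 10000 trypanosomes per well were seeded into serial drug dilutions and held 70 h at 37 °C in humidified 5% CO2. Resazurin was then added for a further 4–6 h, and fluorescence was read (ex 536/em 588 nm). IC50 was taken by linear regression from sigmoidal dose-inhibition curves.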

[7] = test system: Trypanosoma brucei gambiense; test: Antitrypanosomal activity against Trypanosoma brucei gambiense DAL 898R after 70 hrs by Alamar Blue assay; type: functional, organism-based; how it was run: as §2
[8] = test system: Trypanosoma brucei gambiense; test: Antitrypanosomal activity against Trypanosoma brucei gambiense KO48 after 70 hrs by Alamar Blue assay; type: functional, organism-based; conditions: KO48, 70 h; how it was run: as §2

SMILES	EC50 [1] [µM]	EC50 (Raji) [µM]	EC50 (HepG2) [µM]	EC50 (BJ) [µM]	EC50 (HEK293) [µM]	EC50 [4] [µM]	other results
O=C(Nc1nc2ccccc2s1)c1cc([N+](=O)[O-])ccc1Cl	1.6						
O=C(Nc1ccc(F)c(Cl)c1)c1cc([N+](=O)[O-])ccc1Cl	0.95						
Cc1c(NC(=O)c2cc([N+](=O)[O-])ccc2Cl)cccc1-c1nc2ccccc2s1		> 25	> 25	> 25	> 25	0.68	permeability [2]: BLD; Kinetic_solubility [3]: BLD
O=C(Nc1ccc(O)c(-c2nc3ccccc3s2)c1)c1cc([N+](=O)[O-])ccc1Cl		> 25	> 25	> 25	> 25	> 33	permeability [2]: BLD; solubility kinetic at 18 h [3]: 0.023 µM (≈ 0.00979 µg/mL)
O=C(Nc1cc(-c2nc3ccccc3s2)ccc1F)c1cc([N+](=O)[O-])ccc1Cl		> 25	> 25	> 25	> 25	0.16	EC50 [5]: 0.23 µM; Papp [2]: 191 ×10⁻⁶ cm/s; Kinetic_solubility [3]: BLD; EC50 [6]: 0.2 µM
O=C(Nc1ccc(F)c(-c2nc3ccccc3s2)c1)c1cc([N+](=O)[O-])ccc1Cl		> 25	> 25	> 25	> 25	0.25	EC50 [5]: 0.069 µM; Papp [2]: 17 ×10⁻⁶ cm/s; solubility kinetic at 18 h [3]: 0.49 µM (≈ 0.21 µg/mL); EC50 [6]: 0.063 µM
COc1ccc(-c2nc3ccccc3s2)cc1NC(=O)c1cc([N+](=O)[O-])c(N2CCN(C)CC2)cc1Cl		> 25	> 25	> 25	> 25	0.14	EC50 [5]: 0.17 µM; Papp [2]: 676 ×10⁻⁶ cm/s; solubility kinetic at 18 h [3]: 0.5 µM (≈ 0.269 µg/mL); EC50 [6]: 0.073 µM
COC(=O)C1CCN(c2cc(Cl)c(C(=O)Nc3cc(-c4nc5ccccc5s4)ccc3C)cc2[N+](=O)[O-])CC1		> 25	> 25	> 25	> 25	0.31	Papp [2]: 24 ×10⁻⁶ cm/s; Kinetic_solubility [3]: BLD
COc1cc(Cl)c(C(=O)Nc2cccc(-c3nc4ccccc4s3)c2)cc1[N+](=O)[O-]		> 25	> 25	> 25	> 25	0.33	Papp [2]: 12 ×10⁻⁶ cm/s; solubility kinetic at 18 h [3]: 0.01 µM (≈ 0.0044 µg/mL)
Cc1ccc(-c2nc3ccccc3s2)cc1NC(=O)c1cc([N+](=O)[O-])c(N2CCCCC2)cc1Cl		> 25	> 25	> 25	> 25	0.73	Papp [2]: < 1 ×10⁻⁶ cm/s; Kinetic_solubility [3]: BLD
O=C(Nc1ccc([N+](=O)[O-])cc1)c1cc([N+](=O)[O-])ccc1Cl	1.8						
O=C(Nc1ccc2oc(-c3ccccc3Cl)nc2c1)c1cc([N+](=O)[O-])ccc1Cl	2.8						
O=C(Nc1ccc2oc(-c3ccccc3Br)nc2c1)c1cc([N+](=O)[O-])ccc1Cl	4.2						
O=C(Nc1ccc2oc(-c3ccccc3F)nc2c1)c1cc([N+](=O)[O-])ccc1Cl	4.9						
O=C(Nc1ccc2oc(-c3ccccc3)nc2c1)c1cc([N+](=O)[O-])ccc1Cl	6.1						
O=C(Nc1nc(-c2ccc(F)cc2)cs1)c1cc([N+](=O)[O-])ccc1Cl	0.37						
O=C(Nc1nc(-c2ccc(F)cc2F)cs1)c1cc([N+](=O)[O-])ccc1Cl	0.4						
Cc1sc(NC(=O)c2cc([N+](=O)[O-])ccc2Cl)nc1-c1ccccc1	0.54						

SMILES	EC50 [1] [µM]	EC50 (Raji) [µM]	EC50 (HepG2) [µM]	EC50 (BJ) [µM]	EC50 (HEK293) [µM]	EC50 [4] [µM]	other results
Cc1ccc(-c2csc(NC(=O)c3cc([N+](=O)[O-])ccc3Cl)n2)cc1	1.2						
COc1ccc(OC)c(-c2csc(NC(=O)c3cc([N+](=O)[O-])ccc3Cl)n2)c1	2.1						
COc1cccc2sc(NC(=O)c3cc([N+](=O)[O-])ccc3Cl)nc12	0.5						
O=C(Nc1cccc(C(F)(F)F)c1)c1cc([N+](=O)[O-])ccc1Cl	0.95						
O=C(Nc1cc(C(F)(F)F)ccc1Cl)c1cc([N+](=O)[O-])ccc1Cl	0.52						
O=C(Nc1cccc(Br)c1)c1cc([N+](=O)[O-])ccc1Cl	1.8						
COc1ccc2nc(NC(=O)c3cc([N+](=O)[O-])ccc3Cl)sc2c1	0.98						
Cc1ccc2nc(NC(=O)c3cc([N+](=O)[O-])ccc3Cl)sc2c1	1.1						
Cc1ccc2nc(NC(=O)c3cc([N+](=O)[O-])ccc3Cl)[nH]c2c1	> 33						
Cc1ccc(-c2nc3cc(Cl)ccc3o2)cc1NC(=O)c1cc([N+](=O)[O-])ccc1Cl	> 33						
O=C(Nc1ccc(-c2nc3ccccc3o2)cc1)c1cc([N+](=O)[O-])ccc1Cl	6.1						
O=C(Nc1cccc(-c2nc3ncccc3o2)c1)c1cc([N+](=O)[O-])ccc1Cl	3.1						
O=C(Nc1ccc(-c2nc3ccccc3[nH]2)cc1)c1cc([N+](=O)[O-])ccc1Cl	4.1						
O=C(Nc1cc(C(F)(F)F)cc(C(F)(F)F)c1)c1cc([N+](=O)[O-])ccc1Cl		14	> 27	22	14	9.6	Papp [2]: 44 ×10⁻⁶ cm/s; Kinetic_solubility [3]: BLD
O=C(Nc1nc(-c2ccc(Cl)cc2)cs1)c1cc([N+](=O)[O-])ccc1Cl		12	> 27	18	15	4.6	Papp [2]: 3 ×10⁻⁶ cm/s; Kinetic_solubility [3]: BLD
O=C(Nc1ccc(-c2nc3ccccc3s2)cc1)c1cc([N+](=O)[O-])ccc1Cl		> 27	> 27	> 27	> 27	1.1	permeability [2]: BLD; Kinetic_solubility [3]: BLD
O=C(Nc1cc(-c2nc3ccccc3o2)ccc1F)c1cc([N+](=O)[O-])ccc1Cl		> 25	> 25	> 25	> 25	0.3	Papp [2]: 214 ×10⁻⁶ cm/s; Kinetic_solubility [3]: BLD
Nc1nc(N)nc(Nc2ccc([As]3SCC(CO)S3)cc2)n1 (configuration not stated) [MELARSOPROL]							EC50 [7]: 0.012 µM; EC50 [5]: 0.0072 µM; EC50 [8]: 0.014 µM; EC50 [6]: 0.0067 µM
